What was measured:
[1] = organism: Rattus norvegicus; test: Antiarthritic activity in rat determined by adjuvant arthritis assay in rat; type: functional
In short: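 Female Lewis rats, starting weight 190 ± 10 g, adjuvant-induced arthritis. Compound milled into rodent diet, dosed as mg/kg/day in diet from the day of adjuvant injection for 14 days. Arthritic score and weight change assessed on day 16. ED50 is the dose giving a 50% reduction in arthritic score relative to untreated animals.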

[2] = organism: Rattus norvegicus; test: Compound was tested for dose at which there was no significant weight loss in rat at day 16; type: functional
In short: (§1)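 Female Lewis rats (starting weight 190 ± 10 g) with adjuvant-induced arthritis. Compound was milled into rodent chow and given in the diet (mg/kg/day) from the day of adjuvant injection for 14 days. Weight change and deaths were scored on day 16. The highest nontoxic dose was the highest dose without significant weight loss. LD50 was the dietary dose killing 50% by day 16. Some values are approximate, from two dose levels.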

[3] = organism: Rattus norvegicus; test: Compound was tested for lethal dose at day 16 against rat; type: ADME, organism-based; conditions: in vivo; in short: as §1

SMILES | ED50 [1] | Highest nontoxic dose [2] | LD50 [3]
Cn1cnc([N+](=O)[O-])c1Sc1nc(N)nc2c1ncn2[C@@H]1O[C@H](CO)[C@@H](O)[C@H]1O | 36 mg kg-1 (day in diet)-1 | 50 mg kg-1 (day in diet)-1 | 50 mg kg-1 (day in diet)-1
Cn1cnc([N+](=O)[O-])c1Sc1nc(N)nc2c1ncn2[C@H]1C[C@H](O)[C@@H](CO)O1 | 38 mg kg-1 (day in diet)-1 | 50 mg kg-1 (day in diet)-1 | 100 mg kg-1 (day in diet)-1
Cn1cnc([N+](=O)[O-])c1Sc1ncnc2c1ncn2[C@@H]1O[C@H](CO)[C@@H](O)[C@H]1O | 68 mg kg-1 (day in diet)-1 | 180 mg kg-1 (day in diet)-1 | 200 mg kg-1 (day in diet)-1
Sc1ncnc2nc[nH]c12 [MERCAPTOPURINE ANHYDROUS] | 20 mg kg-1 (day in diet)-1 | 20 mg kg-1 (day in diet)-1 | 25 mg kg-1 (day in diet)-1
Nc1nc2nc[nH]c2c(=S)[nH]1 [THIOGUANINE] | 10 mg kg-1 (day in diet)-1 | 10 mg kg-1 (day in diet)-1 | 20 mg kg-1 (day in diet)-1
Cn1cnc([N+](=O)[O-])c1Sc1ncnc2nc[nH]c12 [AZATHIOPRINE] | 21 mg kg-1 (day in diet)-1 | 48 mg kg-1 (day in diet)-1 | 150 mg kg-1 (day in diet)-1
Cn1cnc([N+](=O)[O-])c1Sc1ncnc2c1ncn2[C@H]1C[C@H](O)[C@@H](CO)O1 | 64 mg kg-1 (day in diet)-1 | 100 mg kg-1 (day in diet)-1 | > 270 mg kg-1 (day in diet)-1
Cn1cnc([N+](=O)[O-])c1Sc1nc(N)nc2[nH]cnc12 [THIAMIPRINE] | 19 mg kg-1 (day in diet)-1 | 30 mg kg-1 (day in diet)-1 | 60 mg kg-1 (day in diet)-1

Reference: ChEMBL document CHEMBL1124517, “Nucleosides of azathioprine and thiamiprine as antiarthritics” (J Med Chem, 1989)
